Molecules are shown by their SMILES. Calls of active or inactive are those of the source. The rule behind the calls is not given here.

Data on 16 compounds can be found in ChEMBL document CHEMBL4619801, “Discovery of Phthalazinone Derivatives as Novel Hepatitis B Virus Capsid Inhibitors” (J Med Chem, 2020).

Data set [1] deals with Hepatitis B virus. Description: Antiviral activity against HBV infected in human HepG2.2.15 cells assessed as reduction in cytoplasmic HBV-DNA replication incubated for 8 days by real-time PCR analysis. The data set is classed as functional, organism-based. The settings on record: HepG2 2.2.15, 192 h.
Data set [2] has as its system Hepatitis B virus. The experiment in a line: Antiviral activity against HBV infected in human HepG2.2.15 cells assessed as reduction in single-stranded form of viral DNA at 0.06 to 1 uM incubated for 8 days by Southern blotting analysis. It is filed as functional, organism-based. The settings on record: HepG2 2.2.15. The procedure, abridged: (§1)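 HepG2.2.15 cells grown in 12-well plates were treated at the indicated concentrations for 8 days. HBV DNA was extracted from intracellular capsids and detected by Southern blot hybridization with a DIG-labeled HBV genomic fragment probe. Relaxed circular (rc) and single-stranded (ss) replication intermediates were read from the blot.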

In data set [3] the test system is mouse (Mus musculus). The experiment in a line: Observed volume of distribution at steady state in mouse at 2 mg/kg, iv dosed as single administration. The following applies: in vivo, read-out: Vdss.
The subject of data set [4] is mouse (Mus musculus). Description: AUC (0 to infinity) in mouse at 2 mg/kg, iv dosed as single administration. The settings on record: in vivo.
Data set [5] is described as follows: Cytotoxicity in human HepG2.2.15 cells assessed as reduction in cell viability incubated for 8 days by MTT assay. It is filed as cell-based, HepG2 2.2.15. The procedure, abridged:
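This was run in the same 8-day HepG2.2.15 cultures. After the medium was removed, MTT was added (final 2.5 mg/mL) for 1 h at 37 °C. Cells were lysed in 10% SDS/50% DMF, pH 7.2, and OD was read at 570 nm to give % cell death. CC50 was averaged with SD from at least two independent determinations.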

Data set [6] concerns mouse (Mus musculus). The experiment in a line: Half life in mouse at 2 mg/kg, iv dosed as single administration. The following applies: in vivo.
Data set [7] concerns mouse (Mus musculus). The experiment in a line: AUC (0 to infinity) in mouse at 20 mg/kg, po dosed as single administration. The following applies: in vivo.
Data set [8] has as its system Hepatitis B virus. Description: Antiviral activity against HBV infected in human HepG2.2.15 cells assessed as reduction in relaxed circular form of viral DNA at 0.06 to 1 uM incubated for 8 days by Southern blotting analysis. It is filed as functional, organism-based. The following applies: HepG2 2.2.15. The procedure, abridged:
as §1

Data set [9] concerns mouse (Mus musculus). Description: Observed clearance in mouse at 2 mg/kg, iv dosed as single administration. The settings on record: in vivo.
Data set [10] relates to Hepatitis B virus. Description: Antiviral activity against HBV infected in human HepG2.2.15 cells assessed as reduction in cytoplasmic HBV-DNA replication at cytotoxic CC50 level incubated for 8 days by real-time PCR analysis. The settings on record: HepG2 2.2.15. The data set is classed as functional, organism-based.
Data set [11] is described as follows: Drug level in CD1 mouse liver at 20 mg/kg, po dosed as single administration measured after 24 hrs. The settings on record: in vivo. The data set is classed as ADME, organism-based. Put shortly:
(§2)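 ICR (CD-1) mice were dosed orally at 20 mg/kg. At set times (1, 3, 8 and 24 h), blood was taken from the heart and portal vein under isoflurane anesthesia and spun to plasma. Livers were removed after portal vein perfusion, rinsed in saline, weighed and homogenized in saline (5 mL/g). Samples were analysed by UPLC–MS/MS in positive electrospray mode.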

Data set [12] can be described thus: Drug level in CD1 mouse liver at 20 mg/kg, po dosed as single administration measured after 1 to 8 hrs. It is filed as ADME, organism-based. The settings on record: in vivo. The procedure, abridged: as §2
Data set [13] relates to Hepatitis B virus. Description: Antiviral activity against HBV infected in human HepG2.2.15 cells assessed as reduction in capsid associated DNAs at 0.1 uM by agarose gel electrophoresis method. It is filed as functional, organism-based. The following applies: HepG2 2.2.15. Put shortly: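 HepG2.2.15 cells treated at indicated concentrations for 8 days. Intracellular capsids resolved on 1.8% native agarose gel; capsid mobility compared with untreated cells, and capsid-associated HBV DNA detected in situ.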

Data set [14] concerns Hepatitis B virus. Description: Antiviral activity against HBV infected in human HepG2.2.15 cells assessed as reduction in capsid formation. It is filed as functional, organism-based. The following applies: HepG2 2.2.15.

Consider `COCCNc1nc(F)c(-c2nn(Cc3ccc(C#N)cc3)c(=O)c3ccccc23)cc1Cl`, for which, in the data set with Hepatitis B virus [1], the IC50 came out at 0.038 µM. The IC90 with Hepatitis B virus [1] amounted to 0.35 µM. For the same compound, the Activity entry in the data set with Hepatitis B virus [2] and in the data set with Hepatitis B virus [8] was “Dose-dependent effect” each time. For the same compound, the Vd in the data set with mouse (Mus musculus) [3] was 3.09 L/kg. The figures for the AUC(0-inf) with mouse (Mus musculus) [4] and with mouse (Mus musculus) [7] were 3070 ng·h/mL and 850 ng·h/mL, respectively. Also, in [5], the CC50 at 192 h is greater than 100 µM. Further, the half-life in the data set with mouse (Mus musculus) [6] is 3.09 h. Besides, in the data set with mouse (Mus musculus) [9], the clearance stood at 11.1 mL/min/kg.

On to `N#Cc1ccc(Cn2nc(-c3cc(Cl)c(NC[C@@H](O)CO)nc3F)c3ccccc3c2=O)cc1`, for which, in the data set with Hepatitis B virus [1], the IC50 is 0.008 µM and the IC90 worked out at 0.24 µM. For the same compound, the CC50 at 192 h in data set [5] was greater than 100 µM.

For the compound `COCCNc1ccc(-c2nn(Cc3ccc(C#N)cc3)c(=O)c3ccccc23)c(F)n1`, in the data set with Hepatitis B virus [1], the IC50 was determined as 0.43 µM and the IC90 is greater than 10 µM. Moreover, the CC50 at 192 h in data set [5] is greater than 100 µM.

Regarding `COc1cc(-c2ccc(F)nc2F)nn(Cc2ccc(Cl)cc2)c1=O`, the result in the data set on Hepatitis B virus [10] was inactive. The CC50 at 192 h in data set [5] was found to be 92.2 µM.

Turning to `N#Cc1ccc(Cn2nc(-c3ccc(F)nc3F)c3ccccc3c2=O)cc1`, the Drug uptake result in [11] is listed as “Not Active”; in [12], “Active”. In addition, the IC50 in the data set with Hepatitis B virus [1] amounted to 0.12 µM. The Activity entry in the data set on Hepatitis B virus [2] and in the data set with Hepatitis B virus [8] was “Dose-dependent effect” throughout. Moreover, the CC50 at 192 h in data set [5] is greater than 100 µM.

For `O=c1c2c(c(-c3ccc(F)nc3F)nn1Cc1ccc(Cl)cc1)CCCC2`, in the data set on Hepatitis B virus [1], the IC50 was 1.45 µM. Besides, the CC50 at 192 h in data set [5] is 31 µM.

Turning to `Cc1nc(-c2ccc(F)nc2F)cn(Cc2ccc(Cl)cc2)c1=O`, the result with Hepatitis B virus [10] was inactive. Besides, the CC50 at 192 h in data set [5] was greater than 100 µM.

As to `CC(C)c1cc(-c2ccc(F)nc2F)nn(Cc2ccc(Cl)cc2)c1=O`, the IC50 with Hepatitis B virus [1] amounted to 11.3 µM. Further, the CC50 at 192 h in data set [5] turned out to be 56.7 µM.

`O=c1c2ccccc2c(-c2ccc(F)nc2F)nn1Cc1ccc(Cl)cc1`: in the data set with Hepatitis B virus [1], the IC50 amounted to 0.3 µM. Also, in data set [5], the CC50 at 192 h was 36.7 µM.

As for `CNc1ccc(-c2nn(Cc3ccc(C#N)cc3)c(=O)c3ccccc23)c(F)n1`, in the data set on Hepatitis B virus [1], the IC50 came to 0.54 µM and the IC90 was greater than 10 µM. For the same compound, the CC50 at 192 h in data set [5] is greater than 100 µM.

Consider `Cn1cc(-c2ccc(F)nc2F)nc(Cc2ccc(Cl)cc2)c1=O`, for which the IC50 with Hepatitis B virus [1] stood at 1.89 µM. For the same compound, the CC50 at 192 h in data set [5] is greater than 100 µM.

For the compound `N#Cc1ccc(Cn2nc(-c3cc(Cl)c(NCCC(=O)O)nc3F)c3ccccc3c2=O)cc1`, in the data set with Hepatitis B virus [1], the IC50 worked out at 0.26 µM and the IC90 is 4.02 µM. In data set [5], the CC50 at 192 h was greater than 100 µM.

For the compound `Cc1ccc(-c2nn(Cc3ccc(C#N)cc3)c(=O)c3ccccc23)c(F)n1`, in the data set on Hepatitis B virus [1], the IC50 came to 0.82 µM and the IC90 is greater than 10 µM. For the same compound, the CC50 at 192 h in data set [5] is greater than 100 µM.

As to `Cc1cc(-c2ccc(F)nc2F)cn(Cc2ccc(Cl)cc2)c1=O`, the IC50 in the data set on Hepatitis B virus [1] worked out at 5.45 µM. For the same compound, the CC50 at 192 h in [5] is 90.8 µM.

Turning to `C=C1[C@H](CO)[C@@H](O)C[C@@H]1n1cnc2c(=O)[nH]c(N)nc21`, the outcome in the data set with Hepatitis B virus [13] was Active. Besides, the outcome with Hepatitis B virus [14] was inactive.

As to `O=C(O)c1cc(-c2ccc(F)nc2F)nn(Cc2ccc(Cl)cc2)c1=O`, in the data set with Hepatitis B virus [10], the result was inactive. Moreover, the CC50 at 192 h in [5] is greater than 100 µM.
